# Calls of active or inactive are those of the source. No cut-off for these calls is given here.
# Columns and labels:
# [1] = biological target: Mitogen-activated protein kinase 8 (Homo sapiens, UniProt P45983); experiment: Inhibition of recombinant SAPK1c (unknown origin)
# Calu-3 = experiment: cells; type: functional, cell-based; conditions: Homo sapiens, Calu-3, 72 h
# [2] = biological target: Receptor tyrosine-protein kinase erbB-3 (Homo sapiens) (UniProt P21860); experiment: Inhibition of ERBB3 phosphorylation in human HCC827 cells expressing GFP at 1 to 10000 nmol/L incubated for 12 hrs by Western blotting analysis; type: cell-based; conditions: dose 1-10000 nmol/L
# [3] = biological target: Serine/threonine-protein kinase Sgk1 (Homo sapiens, UniProt O00141); experiment: Inhibition of recombinant SGK (unknown origin)
# [4] = biological target: Serine/threonine-protein kinase Chk1 (Homo sapiens, UniProt O14757); experiment: Inhibition of recombinant CHK1 (unknown origin)
# BaF3 [5] = experiment: cells; type: functional, cell-based; conditions: Mus musculus, BaF3, 72 h
# HCC827 [6] = experiment: Antiproliferative activity against human HCC827 cells harboring EGFR Del E746_A750 mutant transfected with GFP assessed as inhibition of cell growth incubated for 72 hrs by MTS assay; type: functional, cell-based; conditions: HCC827, 72 h
# Summary of the method: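 MTS viable-cell assay (bioreduction to soluble formazan, spectrophotometric read) after 72 h drug exposure; cell numbers set empirically.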
# [7] = Inhibition of recombinant CDK2/Cyclin A (unknown origin); design: species or system Homo sapiens
# NCI-H3255 [8] = experiment: cells; type: functional, cell-based; conditions: Homo sapiens, NCI-H3255, 72 h
# [9] = Inhibition of recombinant p70S6K (unknown origin); design: species or system Homo sapiens
# NCI-H3255GR = experiment: Induction of apoptosis in human NCI-H3255GR cells assessed as increase in cleavage of PARP at 1 micromol/L incubated for 72 hrs by Western blotting analysis; type: functional, cell-based; conditions: dose 1.0 µmol/L
# BaF3 [10] = experiment: cells; type: functional, cell-based; conditions: Mus musculus, BaF3, 72 h; remark: listed apart in the source
# BaF3 [11] = experiment: cells; type: functional, cell-based; conditions: Mus musculus, BaF3, 72 h; remark: listed apart in the source
# [12] = biological target: Mitogen-activated protein kinase 11 (Homo sapiens, UniProt Q15759); experiment: Inhibition of recombinant SAPK2b/p38beta2 (unknown origin)
# [13] = biological target: Mitogen-activated protein kinase 13 (Homo sapiens, UniProt O15264); experiment: Inhibition of recombinant SAPK4/p38delta (unknown origin)
# [14] = biological target: Rho-associated protein kinase 2 (Homo sapiens, UniProt O75116); experiment: Inhibition of recombinant ROCK-II (unknown origin)
# BaF3 [15] = experiment: cells; type: functional, cell-based; conditions: Mus musculus, BaF3, 72 h; remark: listed apart in the source
# PC-9 = experiment: cells; type: functional, cell-based; conditions: Homo sapiens, PC-9, 72 h
# cells [16] = type: functional, cell-based; conditions: Homo sapiens, NCI-H1781, 72 h
# [17] = biological target: Dual specificity tyrosine-phosphorylation-regulated kinase 1A (Homo sapiens, UniProt Q13627); experiment: Inhibition of recombinant DYRK1a (unknown origin)
# [18] = Inhibition of recombinant PKB delta ph mutant (unknown origin); design: species or system Homo sapiens
# NCI-H441 = experiment: cells; type: functional, cell-based; conditions: Homo sapiens, NCI-H441, 72 h
# [19] = biological target: cAMP-dependent protein kinase (PKA) (Homo sapiens, UniProt P22694+P17612+P22612); experiment: Inhibition of recombinant PKA (unknown origin); type: protein assay
# NCI-H3255 [20] = experiment: cells; type: functional, cell-based; conditions: Homo sapiens, NCI-H3255, 72 h; remark: listed apart in the source
# [21] = biological target: Glycogen synthase kinase-3 beta (Homo sapiens, UniProt P49841); experiment: Inhibition of recombinant GSK3b (unknown origin)
# cells [22] = type: functional, cell-based; conditions: Homo sapiens, NCI-H1819, 72 h
# BaF3 [23] = experiment: cells; type: functional, cell-based; conditions: Mus musculus, BaF3, 72 h; remark: listed apart in the source
# NIH3T3 = conditions: Mus musculus, dose 1-10000 nmol/L, time 6.25 hrs
# HCC827 [24] = experiment: cells; type: functional, cell-based; conditions: Homo sapiens, HCC827, 72 h
# BaF3 [25] = experiment: cells; type: functional, cell-based; conditions: Mus musculus, BaF3, 72 h; remark: listed apart in the source
# HCC827 [26] = experiment: cells; type: functional, cell-based; conditions: Homo sapiens, HCC827, 72 h; remark: listed apart in the source
# [27] = biological target: AMP-activated protein kinase, AMPK; experiment: Inhibition of recombinant AMPK (unknown origin); type: protein-complex assay, Homo sapiens
# [28] = biological target: Mitogen-activated protein kinase 14 (Homo sapiens, UniProt Q16539); experiment: Inhibition of recombinant SAPK2a/p38 (unknown origin)
# Casein kinase I = experiment: Inhibition of recombinant CK1 (unknown origin); type: protein assay, Homo sapiens
# [29] = Inhibition of recombinant Akt (unknown origin); design: species or system Homo sapiens
# [30] = Inhibition of recombinant MAPK2/ERK2 (unknown origin); design: species or system Homo sapiens
# HCC827 [31] = experiment: cells; type: functional, cell-based; conditions: Homo sapiens, HCC827, 72 h; remark: listed apart in the source
# [32] = biological target: Cyclin-dependent kinase 4/cyclin D (Homo sapiens, UniProt P11802); experiment: Inhibition of recombinant CDK4/Cyclin D (unknown origin); type: protein-complex assay
# [33] = Inhibition of recombinant PDGF (unknown origin); design: species or system Homo sapiens
# BaF3 [34] = experiment: cells; type: functional, cell-based; conditions: Mus musculus, BaF3, 72 h; remark: listed apart in the source
# HCC827 [35] = experiment: cells; type: functional, cell-based; conditions: Homo sapiens, HCC827, 72 h; remark: listed apart in the source
# Serine/threonine-protein kinase Sgk1, sequence (O00141 whole entry): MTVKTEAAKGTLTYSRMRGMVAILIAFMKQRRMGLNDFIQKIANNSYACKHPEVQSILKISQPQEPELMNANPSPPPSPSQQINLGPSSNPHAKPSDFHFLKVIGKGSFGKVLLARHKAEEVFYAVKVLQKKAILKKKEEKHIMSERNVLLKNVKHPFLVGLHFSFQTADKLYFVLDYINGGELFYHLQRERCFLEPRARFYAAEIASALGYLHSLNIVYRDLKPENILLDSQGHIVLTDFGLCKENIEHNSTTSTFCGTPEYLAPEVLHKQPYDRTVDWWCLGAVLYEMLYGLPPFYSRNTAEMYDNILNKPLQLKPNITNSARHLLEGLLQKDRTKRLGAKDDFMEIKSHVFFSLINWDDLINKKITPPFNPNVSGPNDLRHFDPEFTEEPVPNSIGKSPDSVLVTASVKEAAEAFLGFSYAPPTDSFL
# Mitogen-activated protein kinase 13, sequence (O15264 whole entry): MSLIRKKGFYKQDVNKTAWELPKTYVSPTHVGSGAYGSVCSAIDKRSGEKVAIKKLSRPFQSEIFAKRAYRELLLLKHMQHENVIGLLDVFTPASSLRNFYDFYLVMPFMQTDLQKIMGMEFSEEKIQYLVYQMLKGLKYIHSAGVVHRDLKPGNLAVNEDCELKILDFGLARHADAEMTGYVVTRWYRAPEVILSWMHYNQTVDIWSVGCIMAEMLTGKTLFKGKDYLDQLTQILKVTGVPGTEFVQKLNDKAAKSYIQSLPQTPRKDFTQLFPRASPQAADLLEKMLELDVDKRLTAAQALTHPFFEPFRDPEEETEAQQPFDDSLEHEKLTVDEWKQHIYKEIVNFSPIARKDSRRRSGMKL
# Mitogen-activated protein kinase 14, sequence (Q16539 whole entry): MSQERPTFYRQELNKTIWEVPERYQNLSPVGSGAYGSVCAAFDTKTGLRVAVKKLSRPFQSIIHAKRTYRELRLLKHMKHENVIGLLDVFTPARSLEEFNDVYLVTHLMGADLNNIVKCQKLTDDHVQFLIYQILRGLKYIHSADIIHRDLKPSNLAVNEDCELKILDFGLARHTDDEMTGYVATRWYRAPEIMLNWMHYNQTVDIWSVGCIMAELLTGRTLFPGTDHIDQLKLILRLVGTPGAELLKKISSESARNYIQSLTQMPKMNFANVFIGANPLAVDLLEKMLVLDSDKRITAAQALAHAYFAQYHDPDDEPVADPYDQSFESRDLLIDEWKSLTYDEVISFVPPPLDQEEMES
# Glycogen synthase kinase-3 beta, sequence (P49841 whole entry): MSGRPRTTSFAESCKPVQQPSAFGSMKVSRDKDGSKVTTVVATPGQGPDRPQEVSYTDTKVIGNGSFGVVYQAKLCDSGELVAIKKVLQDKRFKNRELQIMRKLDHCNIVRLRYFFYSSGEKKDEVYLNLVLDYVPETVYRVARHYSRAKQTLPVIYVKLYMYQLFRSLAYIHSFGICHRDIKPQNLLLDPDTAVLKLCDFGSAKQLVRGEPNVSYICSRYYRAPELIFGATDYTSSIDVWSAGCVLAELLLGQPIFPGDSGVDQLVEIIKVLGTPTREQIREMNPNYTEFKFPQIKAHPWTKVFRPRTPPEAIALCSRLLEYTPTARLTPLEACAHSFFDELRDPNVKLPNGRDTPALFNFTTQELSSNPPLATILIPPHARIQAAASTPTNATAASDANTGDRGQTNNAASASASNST
# Mitogen-activated protein kinase 8, sequence (P45983 whole entry): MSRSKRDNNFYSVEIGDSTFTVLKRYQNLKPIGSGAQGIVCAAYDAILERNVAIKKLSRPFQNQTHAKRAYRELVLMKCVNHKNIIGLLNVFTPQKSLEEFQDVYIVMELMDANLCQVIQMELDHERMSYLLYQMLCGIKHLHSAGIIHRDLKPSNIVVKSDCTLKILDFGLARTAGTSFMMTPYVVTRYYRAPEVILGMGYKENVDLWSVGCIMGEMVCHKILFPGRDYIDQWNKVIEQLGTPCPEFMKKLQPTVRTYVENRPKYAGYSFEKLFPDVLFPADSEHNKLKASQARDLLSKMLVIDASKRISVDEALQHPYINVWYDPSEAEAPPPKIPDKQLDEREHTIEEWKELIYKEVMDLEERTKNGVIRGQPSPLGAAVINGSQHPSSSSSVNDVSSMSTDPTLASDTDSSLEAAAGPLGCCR
# Receptor tyrosine-protein kinase erbB-3 (Homo sapiens), sequence (P21860 whole entry): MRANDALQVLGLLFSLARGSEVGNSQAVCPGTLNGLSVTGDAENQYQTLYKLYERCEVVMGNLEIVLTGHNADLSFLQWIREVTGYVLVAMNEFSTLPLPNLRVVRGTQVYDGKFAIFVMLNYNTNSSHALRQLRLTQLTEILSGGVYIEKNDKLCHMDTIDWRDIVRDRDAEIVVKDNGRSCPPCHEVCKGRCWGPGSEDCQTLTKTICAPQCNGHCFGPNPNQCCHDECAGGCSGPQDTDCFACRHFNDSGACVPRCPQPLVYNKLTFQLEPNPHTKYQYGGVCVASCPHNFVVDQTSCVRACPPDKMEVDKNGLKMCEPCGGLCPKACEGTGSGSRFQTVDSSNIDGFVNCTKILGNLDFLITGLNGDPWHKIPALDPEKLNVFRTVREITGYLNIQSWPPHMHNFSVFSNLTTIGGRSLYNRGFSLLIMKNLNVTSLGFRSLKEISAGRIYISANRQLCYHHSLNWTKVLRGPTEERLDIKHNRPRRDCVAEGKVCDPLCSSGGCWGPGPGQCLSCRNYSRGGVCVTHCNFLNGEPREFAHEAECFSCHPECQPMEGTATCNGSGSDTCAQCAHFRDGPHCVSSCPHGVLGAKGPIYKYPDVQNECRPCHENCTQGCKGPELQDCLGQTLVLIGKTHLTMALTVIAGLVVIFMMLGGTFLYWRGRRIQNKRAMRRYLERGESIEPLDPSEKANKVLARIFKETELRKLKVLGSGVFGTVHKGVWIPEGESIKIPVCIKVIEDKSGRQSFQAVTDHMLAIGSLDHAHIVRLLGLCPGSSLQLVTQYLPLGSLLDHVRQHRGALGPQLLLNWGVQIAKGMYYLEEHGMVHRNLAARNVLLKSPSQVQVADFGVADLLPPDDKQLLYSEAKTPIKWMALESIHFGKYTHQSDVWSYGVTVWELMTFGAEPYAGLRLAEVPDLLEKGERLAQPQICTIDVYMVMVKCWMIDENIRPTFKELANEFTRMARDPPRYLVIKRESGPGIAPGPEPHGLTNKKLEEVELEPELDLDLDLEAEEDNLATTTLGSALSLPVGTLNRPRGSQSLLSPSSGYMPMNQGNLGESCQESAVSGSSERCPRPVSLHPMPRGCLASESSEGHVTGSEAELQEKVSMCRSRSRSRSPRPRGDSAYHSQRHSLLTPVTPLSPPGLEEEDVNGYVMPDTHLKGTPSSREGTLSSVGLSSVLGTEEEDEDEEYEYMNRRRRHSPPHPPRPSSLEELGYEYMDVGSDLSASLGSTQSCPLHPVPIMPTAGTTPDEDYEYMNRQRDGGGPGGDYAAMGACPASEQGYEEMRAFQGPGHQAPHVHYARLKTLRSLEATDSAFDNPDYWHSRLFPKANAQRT
# Rho-associated protein kinase 2, sequence (O75116 whole entry): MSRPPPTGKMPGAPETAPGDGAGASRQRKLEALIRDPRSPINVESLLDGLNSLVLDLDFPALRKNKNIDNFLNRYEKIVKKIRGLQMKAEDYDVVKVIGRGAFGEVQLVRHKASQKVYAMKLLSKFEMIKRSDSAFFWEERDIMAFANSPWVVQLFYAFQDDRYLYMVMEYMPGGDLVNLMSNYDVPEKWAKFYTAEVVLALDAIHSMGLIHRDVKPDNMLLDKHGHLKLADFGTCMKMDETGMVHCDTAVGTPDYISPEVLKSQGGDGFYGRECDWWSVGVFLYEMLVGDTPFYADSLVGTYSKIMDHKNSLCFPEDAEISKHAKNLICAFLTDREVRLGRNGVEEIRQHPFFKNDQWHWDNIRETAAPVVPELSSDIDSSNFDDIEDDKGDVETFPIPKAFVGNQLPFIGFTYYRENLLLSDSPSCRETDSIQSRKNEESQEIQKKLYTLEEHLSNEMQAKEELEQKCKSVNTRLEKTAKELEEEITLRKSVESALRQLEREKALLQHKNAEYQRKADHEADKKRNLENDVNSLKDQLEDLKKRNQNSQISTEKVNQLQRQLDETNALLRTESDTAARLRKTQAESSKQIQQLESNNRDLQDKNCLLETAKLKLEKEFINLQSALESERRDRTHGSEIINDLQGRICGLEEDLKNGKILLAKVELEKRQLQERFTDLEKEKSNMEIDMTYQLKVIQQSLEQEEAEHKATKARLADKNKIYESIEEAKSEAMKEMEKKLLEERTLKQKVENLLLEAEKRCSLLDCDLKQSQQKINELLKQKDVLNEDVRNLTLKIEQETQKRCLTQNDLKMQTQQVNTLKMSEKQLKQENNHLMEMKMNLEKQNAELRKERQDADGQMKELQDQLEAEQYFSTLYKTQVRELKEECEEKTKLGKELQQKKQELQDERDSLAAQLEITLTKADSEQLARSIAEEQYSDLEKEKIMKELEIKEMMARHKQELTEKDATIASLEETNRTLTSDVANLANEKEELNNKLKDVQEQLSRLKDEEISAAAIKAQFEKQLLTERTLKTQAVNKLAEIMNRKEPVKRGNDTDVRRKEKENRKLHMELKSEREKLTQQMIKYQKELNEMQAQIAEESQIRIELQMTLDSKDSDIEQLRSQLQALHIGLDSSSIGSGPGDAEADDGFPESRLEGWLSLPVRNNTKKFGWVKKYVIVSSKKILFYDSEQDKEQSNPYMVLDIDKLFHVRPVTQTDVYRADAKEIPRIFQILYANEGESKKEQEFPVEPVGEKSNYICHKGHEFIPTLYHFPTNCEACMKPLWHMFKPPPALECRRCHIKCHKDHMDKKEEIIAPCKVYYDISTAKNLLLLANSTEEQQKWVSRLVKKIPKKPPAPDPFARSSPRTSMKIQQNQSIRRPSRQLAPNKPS
smiles,measurement,setting,value
COc1cc2ncnc(Nc3ccc(F)c(Cl)c3)c2cc1NC(=O)/C=C/CN1CCCCC1 [DACOMITINIB ANHYDROUS],IC50,[1],> 10000 nM
same,IC50,Calu-3,63 nM
same,inhibition,[2],Active
same,IC50,[3],> 10000 nM
same,IC50,[4],> 10000 nM
same,IC50,BaF3 [5],240 nM
same,IC50,HCC827 [6],2 nM
same,IC50,[7],> 40000 nM
same,IC50,NCI-H3255 [8],1620 nM
same,IC50,[9],> 10000 nM
same,Activity,NCI-H3255GR,Active
same,IC50,BaF3 [10],1.4 nM
same,IC50,BaF3 [11],160 nM
same,IC50,[12],> 10000 nM
same,IC50,[13],> 10000 nM
same,IC50,[14],> 10000 nM
same,IC50,BaF3 [15],230 nM
same,IC50,PC-9,2 nM
same,IC50,cells [16],275 nM
same,IC50,[17],> 10000 nM
same,IC50,[18],> 10000 nM
same,IC50,NCI-H441,4000 nM
same,IC50,[19],> 40000 nM
same,IC50,NCI-H3255 [20],7 nM
same,IC50,[21],> 10000 nM
same,IC50,cells [22],29 nM
same,IC50,BaF3 [23],300 nM
same,inhibition,NIH3T3,Active
same,IC50,HCC827 [24],14 nM
same,IC50,BaF3 [25],1.2 nM
same,IC50,HCC827 [26],83 nM
same,IC50,[27],> 10000 nM
same,IC50,[28],> 10000 nM
same,IC50,Casein kinase I,> 10000 nM
same,IC50,[29],> 40000 nM
same,IC50,[30],> 10000 nM
same,IC50,HCC827 [31],2 nM
same,IC50,[32],> 40000 nM
same,IC50,[33],> 10000 nM
same,IC50,BaF3 [34],2.6 nM
same,IC50,HCC827 [35],3 nM
